# Laboratory results from the M2OR odorant receptor database.
# Numbering of substitutions follows the chain as printed.
# How the values were obtained:
# Details in all cases: stereoisomer not certain
# [1] = target: T1, OR2J2 (Homo sapiens) (UniProt O76002)
# T1 sequence (whole entry): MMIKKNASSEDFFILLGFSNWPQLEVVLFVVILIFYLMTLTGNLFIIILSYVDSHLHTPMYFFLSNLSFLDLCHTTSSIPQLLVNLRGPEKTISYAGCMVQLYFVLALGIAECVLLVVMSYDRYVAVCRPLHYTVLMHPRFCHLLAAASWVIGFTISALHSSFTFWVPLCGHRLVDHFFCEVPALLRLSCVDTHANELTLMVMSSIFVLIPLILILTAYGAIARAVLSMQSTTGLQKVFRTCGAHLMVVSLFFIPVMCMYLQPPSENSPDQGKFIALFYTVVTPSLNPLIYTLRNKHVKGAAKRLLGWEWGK
# How it was run: (§1)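 Whether a receptor–molecule pair is responsive (active) rests on the original authors' judgment that its measured signal was statistically different from baseline. Pairs without that judgment are non-responsive (inactive). Sources used varied assay methods, commonly transient luciferase assays in mammalian cell lines.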
# [2] = target: T2, OR2J1 (Homo sapiens) (UniProt Q9GZK6)
# T2 sequence (whole entry): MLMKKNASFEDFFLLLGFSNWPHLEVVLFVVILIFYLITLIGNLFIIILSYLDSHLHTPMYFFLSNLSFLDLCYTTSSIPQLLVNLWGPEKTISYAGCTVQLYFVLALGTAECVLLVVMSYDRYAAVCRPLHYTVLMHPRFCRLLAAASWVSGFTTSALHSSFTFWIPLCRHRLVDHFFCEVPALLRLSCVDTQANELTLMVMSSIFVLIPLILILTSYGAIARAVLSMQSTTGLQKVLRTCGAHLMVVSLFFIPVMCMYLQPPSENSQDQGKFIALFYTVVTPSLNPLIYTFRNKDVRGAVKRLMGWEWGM
# How it was run: as §1
# [3] = target: T3, OR2J3 (Homo sapiens) (UniProt O76001)
# T3 sequence (whole entry): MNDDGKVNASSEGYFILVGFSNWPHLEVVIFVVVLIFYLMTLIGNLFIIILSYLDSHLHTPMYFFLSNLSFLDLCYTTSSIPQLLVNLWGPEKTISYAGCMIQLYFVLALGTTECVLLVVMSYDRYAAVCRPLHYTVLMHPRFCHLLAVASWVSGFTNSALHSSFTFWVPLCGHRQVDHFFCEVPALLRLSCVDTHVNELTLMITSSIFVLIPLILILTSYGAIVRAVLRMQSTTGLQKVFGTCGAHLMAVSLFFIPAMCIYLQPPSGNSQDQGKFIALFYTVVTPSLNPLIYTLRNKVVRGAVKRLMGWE
# How it was run: as §1
# [4] = target: T4, OR2K2 (Homo sapiens) (UniProt Q8NGT1)
# T4 sequence (whole entry): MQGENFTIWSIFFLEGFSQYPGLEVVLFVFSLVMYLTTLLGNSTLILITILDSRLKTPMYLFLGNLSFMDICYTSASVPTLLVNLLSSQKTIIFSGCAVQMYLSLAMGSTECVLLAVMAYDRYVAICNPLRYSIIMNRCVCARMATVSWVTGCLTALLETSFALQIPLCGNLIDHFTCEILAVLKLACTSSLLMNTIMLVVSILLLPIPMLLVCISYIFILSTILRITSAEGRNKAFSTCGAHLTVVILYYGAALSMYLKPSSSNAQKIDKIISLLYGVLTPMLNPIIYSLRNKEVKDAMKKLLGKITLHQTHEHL
# How it was run: as §1
# [5] = target: T5, OR2L13 (Homo sapiens) (UniProt Q8N349)
# T5 sequence (whole entry): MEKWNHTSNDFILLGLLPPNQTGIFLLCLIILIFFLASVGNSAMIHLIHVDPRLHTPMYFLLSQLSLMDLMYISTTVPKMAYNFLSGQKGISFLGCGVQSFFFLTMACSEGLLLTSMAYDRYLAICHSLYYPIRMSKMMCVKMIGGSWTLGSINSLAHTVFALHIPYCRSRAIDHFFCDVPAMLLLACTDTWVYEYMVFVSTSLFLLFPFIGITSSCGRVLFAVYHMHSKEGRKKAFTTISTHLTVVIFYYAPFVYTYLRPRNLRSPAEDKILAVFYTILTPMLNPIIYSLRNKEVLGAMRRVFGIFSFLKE
# How it was run: as §1
# [6] = target: T6, OR2L2 (Homo sapiens) (UniProt Q8NH16)
# T6 sequence (whole entry): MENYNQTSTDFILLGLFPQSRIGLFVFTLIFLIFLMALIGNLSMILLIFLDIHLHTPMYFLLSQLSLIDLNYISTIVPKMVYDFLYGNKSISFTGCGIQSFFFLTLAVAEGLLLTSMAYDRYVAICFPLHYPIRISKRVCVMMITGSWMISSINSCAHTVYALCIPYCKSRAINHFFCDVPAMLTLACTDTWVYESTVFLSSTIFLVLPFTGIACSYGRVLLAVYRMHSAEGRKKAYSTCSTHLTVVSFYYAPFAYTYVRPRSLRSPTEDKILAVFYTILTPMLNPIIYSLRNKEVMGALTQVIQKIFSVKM
# How it was run: as §1
# [7] = target: T7, OR2L3 (Homo sapiens) (UniProt Q8NG85)
# T7 sequence (whole entry): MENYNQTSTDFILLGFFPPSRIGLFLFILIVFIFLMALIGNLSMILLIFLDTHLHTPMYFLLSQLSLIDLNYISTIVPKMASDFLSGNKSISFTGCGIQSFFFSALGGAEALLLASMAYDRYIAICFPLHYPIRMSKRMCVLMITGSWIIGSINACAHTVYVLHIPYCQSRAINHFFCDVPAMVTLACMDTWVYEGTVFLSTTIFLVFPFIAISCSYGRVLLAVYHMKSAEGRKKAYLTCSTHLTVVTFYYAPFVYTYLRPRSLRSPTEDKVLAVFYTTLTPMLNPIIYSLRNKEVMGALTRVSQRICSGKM
# How it was run: as §1
# [8] = target: T8, OR2L5 (Homo sapiens) (UniProt Q8NG80)
# T8 sequence (whole entry): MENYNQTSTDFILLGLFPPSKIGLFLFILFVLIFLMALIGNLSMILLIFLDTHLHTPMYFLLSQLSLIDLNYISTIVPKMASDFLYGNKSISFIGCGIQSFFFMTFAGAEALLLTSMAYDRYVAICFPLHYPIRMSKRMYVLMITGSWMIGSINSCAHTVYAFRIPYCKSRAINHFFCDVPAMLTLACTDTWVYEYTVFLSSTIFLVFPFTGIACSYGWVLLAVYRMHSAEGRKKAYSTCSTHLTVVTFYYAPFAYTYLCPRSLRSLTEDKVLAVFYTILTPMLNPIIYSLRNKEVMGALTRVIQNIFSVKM
# How it was run: as §1
# [9] = target: T9, OR2L8 (Homo sapiens) (UniProt Q8NGY9)
# T9 sequence (whole entry): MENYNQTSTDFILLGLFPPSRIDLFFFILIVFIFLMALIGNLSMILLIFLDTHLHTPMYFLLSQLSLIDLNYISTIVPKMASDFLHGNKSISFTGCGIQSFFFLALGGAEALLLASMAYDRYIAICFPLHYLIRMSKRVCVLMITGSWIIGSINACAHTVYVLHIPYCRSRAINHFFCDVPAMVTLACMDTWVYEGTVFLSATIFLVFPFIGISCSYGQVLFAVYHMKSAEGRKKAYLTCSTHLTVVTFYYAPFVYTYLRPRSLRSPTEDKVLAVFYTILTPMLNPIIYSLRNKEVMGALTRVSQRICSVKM
# How it was run: as §1
# [10] = target: T10, OR2M2 (Homo sapiens) (UniProt Q96R28)
# T10 sequence (whole entry): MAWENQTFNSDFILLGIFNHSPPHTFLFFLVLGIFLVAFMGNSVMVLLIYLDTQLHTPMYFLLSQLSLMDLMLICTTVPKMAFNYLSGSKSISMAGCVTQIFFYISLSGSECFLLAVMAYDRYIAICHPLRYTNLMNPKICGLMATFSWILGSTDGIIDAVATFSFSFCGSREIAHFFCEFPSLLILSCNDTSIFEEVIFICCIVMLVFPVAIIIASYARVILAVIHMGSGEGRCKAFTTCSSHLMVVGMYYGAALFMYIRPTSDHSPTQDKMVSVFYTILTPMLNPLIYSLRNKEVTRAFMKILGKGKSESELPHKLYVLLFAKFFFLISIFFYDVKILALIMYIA
# How it was run: as §1
# [11] = target: T11, OR2M3 (Homo sapiens) (UniProt Q8NG83)
# T11 sequence (whole entry): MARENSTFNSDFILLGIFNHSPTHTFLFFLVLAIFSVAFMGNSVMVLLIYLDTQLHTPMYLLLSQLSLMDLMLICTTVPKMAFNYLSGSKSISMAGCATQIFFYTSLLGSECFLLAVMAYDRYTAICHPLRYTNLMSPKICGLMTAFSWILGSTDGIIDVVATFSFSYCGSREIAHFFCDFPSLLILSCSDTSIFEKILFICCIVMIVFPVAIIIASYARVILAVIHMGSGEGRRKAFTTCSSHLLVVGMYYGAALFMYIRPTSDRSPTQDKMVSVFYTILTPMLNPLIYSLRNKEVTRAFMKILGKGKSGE
# How it was run: as §1
# [12] = test system: T12, OR2H2
# T12 sequence (whole entry): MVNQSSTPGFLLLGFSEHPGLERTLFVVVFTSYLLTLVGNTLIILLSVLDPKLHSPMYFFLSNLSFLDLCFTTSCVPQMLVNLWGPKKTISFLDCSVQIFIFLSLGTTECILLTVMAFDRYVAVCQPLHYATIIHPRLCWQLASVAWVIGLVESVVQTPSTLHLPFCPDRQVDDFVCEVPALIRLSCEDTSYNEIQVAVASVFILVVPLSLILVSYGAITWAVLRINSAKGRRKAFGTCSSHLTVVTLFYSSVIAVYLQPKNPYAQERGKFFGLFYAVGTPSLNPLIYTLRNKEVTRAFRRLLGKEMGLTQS
# How it was run: as §1
# [13] = test system: T13, OR2J1 L14I V182A
# T13 sequence (whole entry): T2 sequence (whole entry) with L14I, V182A
# How it was run: as §1
# [14] = test system: T14, OR2J2
# T14 sequence (whole entry): T1 sequence (whole entry) with H74Y, A111T, A146V, A218T
# How it was run: as §1
# [15] = test system: T15, OR2J3
# T15 sequence (whole entry): T3 sequence (whole entry) with V228I, I261M
# How it was run: as §1
# [16] = test system: OR2M3 A216T
# How it was run: as §1
# [17] = test system: OR2M3 A33G M144T
# How it was run: as §1
# [18] = test system: OR2M3 A33G
# How it was run: as §1
# 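Further: active if original authors judged signal statistically different from baseline.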
# OR2M3 A33G, sequence (as listed by the source, stated change not applied): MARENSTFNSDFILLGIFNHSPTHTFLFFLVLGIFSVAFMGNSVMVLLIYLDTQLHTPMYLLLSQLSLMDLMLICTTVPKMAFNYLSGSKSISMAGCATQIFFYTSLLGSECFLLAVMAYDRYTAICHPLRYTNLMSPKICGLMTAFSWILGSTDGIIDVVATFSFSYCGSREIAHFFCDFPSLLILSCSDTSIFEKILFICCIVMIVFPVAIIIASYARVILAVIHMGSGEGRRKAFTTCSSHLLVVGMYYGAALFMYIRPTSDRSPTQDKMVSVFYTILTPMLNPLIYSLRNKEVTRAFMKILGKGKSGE
# OR2M3 A216T, sequence (as listed by the source, stated change not applied): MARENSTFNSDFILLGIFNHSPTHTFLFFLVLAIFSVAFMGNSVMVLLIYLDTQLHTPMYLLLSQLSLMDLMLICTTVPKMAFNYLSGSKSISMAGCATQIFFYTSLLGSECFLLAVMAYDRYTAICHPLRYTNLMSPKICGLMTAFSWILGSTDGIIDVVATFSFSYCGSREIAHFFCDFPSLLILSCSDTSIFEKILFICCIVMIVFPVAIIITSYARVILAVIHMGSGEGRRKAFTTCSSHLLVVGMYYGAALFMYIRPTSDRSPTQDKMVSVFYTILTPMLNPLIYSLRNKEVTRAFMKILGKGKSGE
structure (smiles),measurement,setting,value
CCCCCCC(C)=O,odorant receptor agonist call,[1],inactive
O=C1Cc2ccccc2O1,odorant receptor agonist call,[1],inactive
CCCCCCCCCS,odorant receptor agonist call,[1],inactive
CCCCCC(=O)C(C)C(C)=O (stereo not drawn),odorant receptor agonist call,[2],inactive
same,odorant receptor agonist call,[1],inactive
same,odorant receptor agonist call,[3],inactive
same,odorant receptor agonist call,[4],inactive
same,odorant receptor agonist call,[5],inactive
same,odorant receptor agonist call,[6],inactive
same,odorant receptor agonist call,[7],inactive
same,odorant receptor agonist call,[8],inactive
same,odorant receptor agonist call,[9],inactive
same,odorant receptor agonist call,[10],inactive
same,odorant receptor agonist call,[11],inactive
CCC(=O)C(=O)CC,odorant receptor agonist call,[1],inactive
CC1=C(O)C(=O)OC1C (stereo not drawn),odorant receptor agonist call,[12],inactive
same,odorant receptor agonist call,[2],inactive
same,odorant receptor agonist call,[13],inactive
same,odorant receptor agonist call,[14],inactive
same,odorant receptor agonist call,[3],inactive
same,odorant receptor agonist call,[15],inactive
same,odorant receptor agonist call,[4],inactive
same,odorant receptor agonist call,[5],inactive
same,odorant receptor agonist call,[6],inactive
same,odorant receptor agonist call,[7],inactive
same,odorant receptor agonist call,[8],inactive
same,odorant receptor agonist call,[9],inactive
same,odorant receptor agonist call,[10],inactive
same,odorant receptor agonist call,[11],inactive
CCCC(S)CCOC(C)=O (stereo not drawn),odorant receptor agonist call,[12],inactive
same,odorant receptor agonist call,[2],inactive
same,odorant receptor agonist call,[13],inactive
same,odorant receptor agonist call,[14],inactive
same,odorant receptor agonist call,[3],inactive
same,odorant receptor agonist call,[15],inactive
same,odorant receptor agonist call,[4],inactive
same,odorant receptor agonist call,[5],inactive
same,odorant receptor agonist call,[6],inactive
same,odorant receptor agonist call,[7],inactive
same,odorant receptor agonist call,[8],inactive
same,odorant receptor agonist call,[9],inactive
same,odorant receptor agonist call,[10],inactive
same,odorant receptor agonist call,[11],inactive
CCCCOC=O,odorant receptor agonist call,[1],inactive
CCC(S)C(C)CO (stereo not drawn),odorant receptor agonist call,[2],inactive
same,odorant receptor agonist call,[1],inactive
same,odorant receptor agonist call,[3],inactive
same,odorant receptor agonist call,[4],inactive
same,odorant receptor agonist call,[5],inactive
same,odorant receptor agonist call,[6],inactive
same,odorant receptor agonist call,[7],inactive
same,odorant receptor agonist call,[8],inactive
same,odorant receptor agonist call,[9],inactive
same,odorant receptor agonist call,[10],inactive
same,odorant receptor agonist call,[11],active
same,odorant receptor agonist call,[16],active
same,odorant receptor agonist call,[17],inactive
same,odorant receptor agonist call,[18],active
